This is an account of results in ChEMBL document CHEMBL5661979, “Pharmacological inhibition of BMK1 suppresses tumor growth through promyelocytic leukemia protein” (Cancer Cell, 2010).

One may read the inhibition as the change of the read-out against control, counted positive when it falls. The pIC50 is −log10 of the IC50, conventionally taken in molar units. Read a high pIC50 as a small IC50. What is called IC50 is the concentration that inhibits the measured activity by half. Low readings indicate higher potency, high ones lower potency.

The target in series [1] is T1, Mitogen-activated protein kinase kinase kinase kinase 2 (Homo sapiens) (UniProt Q12851).
T1 sequence (whole entry): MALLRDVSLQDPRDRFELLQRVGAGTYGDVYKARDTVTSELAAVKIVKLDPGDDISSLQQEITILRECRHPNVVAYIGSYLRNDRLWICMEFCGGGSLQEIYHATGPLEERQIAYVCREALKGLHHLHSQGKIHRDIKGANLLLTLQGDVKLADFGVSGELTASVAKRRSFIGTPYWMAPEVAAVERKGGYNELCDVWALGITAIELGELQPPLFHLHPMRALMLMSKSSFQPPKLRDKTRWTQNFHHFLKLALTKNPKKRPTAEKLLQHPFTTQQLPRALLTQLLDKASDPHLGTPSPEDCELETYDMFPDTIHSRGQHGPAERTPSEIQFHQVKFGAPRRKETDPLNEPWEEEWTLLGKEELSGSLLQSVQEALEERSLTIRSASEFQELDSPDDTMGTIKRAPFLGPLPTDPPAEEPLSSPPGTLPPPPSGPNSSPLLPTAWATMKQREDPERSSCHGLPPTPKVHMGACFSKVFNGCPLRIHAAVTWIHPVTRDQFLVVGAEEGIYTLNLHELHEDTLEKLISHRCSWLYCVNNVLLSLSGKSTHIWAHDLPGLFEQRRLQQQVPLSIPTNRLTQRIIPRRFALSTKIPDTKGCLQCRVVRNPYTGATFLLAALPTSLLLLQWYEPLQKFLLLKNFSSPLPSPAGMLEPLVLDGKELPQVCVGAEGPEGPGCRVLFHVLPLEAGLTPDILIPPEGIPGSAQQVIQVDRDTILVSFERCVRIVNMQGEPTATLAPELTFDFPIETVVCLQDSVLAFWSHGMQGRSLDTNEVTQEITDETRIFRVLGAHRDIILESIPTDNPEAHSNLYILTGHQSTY
As to the kind of experiment: Inhibition of GCK in human HeLa cells lysate at 10 uM pre incubated for 15 mins followed by ADP acyl phosphate probe addition and measured after 10 mins by LC-MS/MS analysis relative to control. The format is subcellular. Particulars: time 25.0 min.

The target of series [2] is Ribosomal protein S6 kinase alpha-1 (Homo sapiens, UniProt Q15418). Kind of series: Inhibition of RSK1 domain 2 in human HeLa cells lysate pre incubated for 15 mins followed by ATP acyl phosphate probe addition and measured after 10 mins by LC-MS/MS analysis. Type of series: subcellular.
Ribosomal protein S6 kinase alpha-1, sequence (Q15418 whole entry, the tested form may be a part): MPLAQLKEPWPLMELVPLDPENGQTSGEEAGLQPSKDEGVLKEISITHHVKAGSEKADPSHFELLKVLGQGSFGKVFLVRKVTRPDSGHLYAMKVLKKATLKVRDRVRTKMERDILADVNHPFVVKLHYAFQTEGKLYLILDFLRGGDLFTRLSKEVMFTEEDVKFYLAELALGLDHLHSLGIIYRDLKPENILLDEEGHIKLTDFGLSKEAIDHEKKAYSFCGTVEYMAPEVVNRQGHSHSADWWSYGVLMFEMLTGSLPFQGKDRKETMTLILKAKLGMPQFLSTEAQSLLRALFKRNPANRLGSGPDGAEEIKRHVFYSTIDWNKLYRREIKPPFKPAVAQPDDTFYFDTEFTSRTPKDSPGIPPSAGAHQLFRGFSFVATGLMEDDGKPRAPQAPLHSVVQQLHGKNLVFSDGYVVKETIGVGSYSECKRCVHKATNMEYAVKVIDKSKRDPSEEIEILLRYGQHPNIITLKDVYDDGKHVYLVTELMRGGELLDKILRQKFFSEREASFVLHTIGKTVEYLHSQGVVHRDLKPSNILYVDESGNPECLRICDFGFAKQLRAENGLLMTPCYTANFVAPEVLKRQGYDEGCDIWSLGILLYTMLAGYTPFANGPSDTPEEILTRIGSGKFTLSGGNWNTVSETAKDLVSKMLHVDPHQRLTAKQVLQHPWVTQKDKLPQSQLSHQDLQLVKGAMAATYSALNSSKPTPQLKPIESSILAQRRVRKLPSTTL
The nature of series [3]: Plasma concentration in Sprague-Dawley rat at 2 mg/kg, po measured after 30 mins by LC-MS/MS analysis. Type of series: ADME, organism-based.
The target in series [4] is T2, Dual specificity mitogen-activated protein kinase kinase 3 (Homo sapiens) (UniProt P46734).
T2 sequence (whole entry): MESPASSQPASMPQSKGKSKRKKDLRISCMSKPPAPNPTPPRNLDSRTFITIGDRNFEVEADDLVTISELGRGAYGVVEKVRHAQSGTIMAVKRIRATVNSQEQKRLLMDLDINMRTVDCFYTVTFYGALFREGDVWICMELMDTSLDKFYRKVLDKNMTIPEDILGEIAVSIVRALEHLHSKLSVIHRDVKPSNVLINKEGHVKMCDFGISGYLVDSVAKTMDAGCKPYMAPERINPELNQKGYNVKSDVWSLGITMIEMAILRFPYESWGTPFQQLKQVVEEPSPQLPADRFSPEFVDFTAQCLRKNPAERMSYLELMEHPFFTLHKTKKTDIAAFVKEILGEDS
Kind of series: Inhibition of MAP2K3 in human HeLa cells lysate at 2 uM pre incubated for 15 mins followed by ADP acyl phosphate probe addition and measured after 10 mins by LC-MS/MS analysis relative to control. The format is subcellular. As to conditions: time 25.0 min.

The target of series [5] is RAC-alpha serine/threonine-protein kinase (Homo sapiens, UniProt P31749). As to the kind of experiment: Inhibition of AKT1 in human HeLa cells lysate at 2 uM pre incubated for 15 mins followed by ATP acyl phosphate probe addition and measured after 10 mins by LC-MS/MS analysis relative to control. Particulars: time 25.0 min. Type of series: subcellular. The essentials:
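HeLa cell lysates (5 mg/mL total protein) were preincubated with inhibitor at 0, 0.8, 2, 10 or 50 μM for 15 min. ATP or ADP acylphosphate probe was then added (5 μM final) for 10 min, and reactions were stopped with urea. Up to four fragment ions per kinase probe-peptide were quantified by targeted MS. % inhibition was taken relative to untreated lysate. Run in duplicate.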

Series [6] deals with Cyclin-dependent kinase 1 (Homo sapiens, UniProt P06493). As to the kind of experiment: Inhibition of CDC2 in human HeLa cells lysate pre incubated for 15 mins followed by ADP acyl phosphate probe addition and measured after 10 mins by LC-MS/MS analysis. The format is subcellular. The essentials:
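KiNativ profiling in HeLa lysate (5 mg/mL total protein). Lysate incubated 15 min with inhibitor at 50, 10, 2, 0.8 or 0 μM. ATP or ADP acylphosphate probe then added (5 μM final) and reacted 10 min. Reaction stopped with urea and analysed by targeted MS, using up to four fragment ions per kinase peptide-probe conjugate. % inhibition taken against untreated lysate. Run in duplicate.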

Series [7] in a line: Inhibition of MAP3K2/MAP3K3 in human HeLa cells lysate at 2 uM pre incubated for 15 mins followed by ADP acyl phosphate probe addition and measured after 10 mins by LC-MS/MS analysis relative to control. As to conditions: 25 min, condition cancer.
The target of series [8] is c-Jun N-terminal kinase, JNK (Homo sapiens, UniProt P45983+P53779+P45984). As to the kind of experiment: Inhibition of JNK1/JNK2/JNK3 in human HeLa cells lysate pre incubated for 15 mins followed by ATP acyl phosphate probe addition and measured after 10 mins by LC-MS/MS analysis. The format is subcellular.
The target in series [9] is T3, EKC/KEOPS complex subunit TP53RK (Homo sapiens) (UniProt Q96S44).
T3 sequence (whole entry): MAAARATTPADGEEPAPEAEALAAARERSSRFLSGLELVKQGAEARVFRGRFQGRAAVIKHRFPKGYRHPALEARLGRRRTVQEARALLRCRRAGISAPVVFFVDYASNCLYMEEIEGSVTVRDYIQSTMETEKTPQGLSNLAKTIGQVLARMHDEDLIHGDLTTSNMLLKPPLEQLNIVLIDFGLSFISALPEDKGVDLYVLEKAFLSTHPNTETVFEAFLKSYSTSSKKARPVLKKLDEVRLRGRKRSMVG
Kind of series: Inhibition of PRPK in human HeLa cells lysate at 2 uM pre incubated for 15 mins followed by ADP acyl phosphate probe addition and measured after 10 mins by LC-MS/MS analysis relative to control. Type of series: subcellular. Particulars: time 25.0 min.

Series [10] addresses Serine/threonine-protein kinase B-raf (Homo sapiens, UniProt P15056). Kind of series: Inhibition of BRAF in human HeLa cells lysate at 50 uM pre incubated for 15 mins followed by ATP acyl phosphate probe addition and measured after 10 mins by LC-MS/MS analysis relative to control. Type of series: subcellular. As to conditions: time 25.0 min. The essentials: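 KiNativ-type profiling in HeLa lysate (5 mg/mL total protein). Lysate preincubated 15 min with inhibitor at 50, 10, 2, 0.8 or 0 μM, then ATP or ADP acylphosphate probe added (5 μM final) for 10 min. Reaction stopped with urea and analysed by targeted MS, using up to four fragment ions per kinase peptide-probe conjugate. % inhibition calculated against untreated lysate. Duplicate reactions.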

pIC50: −log10 of the molar value. A value given as a limit tells only on which side of the number the result lay.

Serine/threonine-protein kinase B-raf, sequence (P15056 whole entry, the tested form may be a part): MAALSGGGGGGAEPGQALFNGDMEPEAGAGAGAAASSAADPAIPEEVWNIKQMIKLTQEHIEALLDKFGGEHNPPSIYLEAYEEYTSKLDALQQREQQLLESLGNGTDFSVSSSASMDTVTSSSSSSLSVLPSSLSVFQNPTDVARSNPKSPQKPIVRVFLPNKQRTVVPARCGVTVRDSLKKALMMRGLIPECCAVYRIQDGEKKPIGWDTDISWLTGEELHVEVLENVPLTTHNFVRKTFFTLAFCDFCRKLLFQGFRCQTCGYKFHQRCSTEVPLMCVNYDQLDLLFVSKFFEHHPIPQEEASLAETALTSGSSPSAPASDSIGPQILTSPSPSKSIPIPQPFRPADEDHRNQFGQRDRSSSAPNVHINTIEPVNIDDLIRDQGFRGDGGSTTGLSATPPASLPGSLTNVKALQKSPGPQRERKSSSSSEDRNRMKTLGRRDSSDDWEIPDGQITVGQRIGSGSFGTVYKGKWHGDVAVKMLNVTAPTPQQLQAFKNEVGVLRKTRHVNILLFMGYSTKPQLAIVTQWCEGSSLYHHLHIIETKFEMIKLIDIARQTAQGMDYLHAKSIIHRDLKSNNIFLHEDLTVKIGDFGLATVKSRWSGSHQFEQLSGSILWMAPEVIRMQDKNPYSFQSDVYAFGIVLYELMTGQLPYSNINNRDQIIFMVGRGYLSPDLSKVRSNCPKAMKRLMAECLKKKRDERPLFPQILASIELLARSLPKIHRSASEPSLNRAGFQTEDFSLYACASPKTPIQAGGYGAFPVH
RAC-alpha serine/threonine-protein kinase, sequence (P31749 whole entry, the tested form may be a part): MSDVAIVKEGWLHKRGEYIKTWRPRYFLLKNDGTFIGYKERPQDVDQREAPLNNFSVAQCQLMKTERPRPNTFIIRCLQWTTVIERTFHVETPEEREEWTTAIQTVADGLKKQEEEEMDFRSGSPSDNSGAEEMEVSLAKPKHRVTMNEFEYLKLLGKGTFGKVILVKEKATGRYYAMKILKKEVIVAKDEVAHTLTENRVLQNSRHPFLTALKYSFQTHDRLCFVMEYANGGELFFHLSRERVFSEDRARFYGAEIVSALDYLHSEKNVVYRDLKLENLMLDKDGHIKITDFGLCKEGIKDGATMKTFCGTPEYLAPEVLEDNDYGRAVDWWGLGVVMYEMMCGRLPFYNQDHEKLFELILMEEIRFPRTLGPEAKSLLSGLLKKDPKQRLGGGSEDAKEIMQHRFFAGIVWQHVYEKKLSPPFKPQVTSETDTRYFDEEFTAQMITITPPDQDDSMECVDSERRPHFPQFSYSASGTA
Cyclin-dependent kinase 1, sequence (P06493 whole entry, the tested form may be a part): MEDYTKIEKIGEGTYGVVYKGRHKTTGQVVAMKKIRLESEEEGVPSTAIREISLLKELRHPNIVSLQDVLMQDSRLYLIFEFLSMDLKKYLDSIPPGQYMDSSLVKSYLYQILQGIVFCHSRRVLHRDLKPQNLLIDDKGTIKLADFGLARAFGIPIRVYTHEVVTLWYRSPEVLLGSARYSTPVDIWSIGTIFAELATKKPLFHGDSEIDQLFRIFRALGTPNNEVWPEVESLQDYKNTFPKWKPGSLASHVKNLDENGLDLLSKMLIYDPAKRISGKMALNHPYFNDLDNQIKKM

For the compound `CCOc1cc(N2CCC(O)CC2)ccc1Nc1ncc2c(n1)N(C)c1ccccc1C(=O)N2C`, the inhibition in [1] is -8.4%; in [4] it was 7.5%; in series [5], -6.9%; in [9], 23.1%; in series [10] it was 8%. The pIC50 was 4.59 in series [2] and under 4.30 in series [6]. The concentration at 0.5 h in series [3] is about 500 nM. In addition, the inhibition at 2 µM in series [7] is 4.6%. In series [8], the IC50 was over 50 µM.
